Experiments:
[1] = system: metabolism of JNJ-38877605 in human 12000×g liver supernatant; format: in vitro ADME; conditions: 5 μM 3H-JNJ-38877605, human 12000×g liver supernatant
Method in brief: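 5 μM 3H-labelled test compound incubated with human 12000×g liver supernatant, with and without specific inhibitors of aldehyde oxidase/CYP2C8 or of CYP-450. Metabolites identified by LC-MS and quantified via the 3H label. Read-out is % inhibition of formation of each metabolite and of summed metabolite formation.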

Fms = conditions: of 246 kinases tested; cited from earlier work
[2] = phase I first-in-human dose escalation study, toxicity; format: in vivo
[3] = plasma metabolite profiling, man; format: in vivo, human; conditions: 60 mg, at about Cmax (1-4 h)
[4] = 1-month non-GLP toxicology study in male rabbit, post-mortem kidney changes; format: in vivo; conditions: 1-month dosing; for Basophilia, corticotubular with basement membrane thickening, incidence / Dilatation, collecting ducts with amorphous material, incidence / Dilation, corticotubular, extending towards cortex, incidence / Fibrosis, cortical, incidence / Hypertrophy, corticotubular; with spicules and multinucleated cells, incidence: N 4
[5] = plasma metabolite profiling, dog; format: in vivo; conditions: 3H-JNJ-38877605 2.5 mg/kg, at about Cmax (1-4 h)
[6] = plasma metabolite profiling, rabbit; format: in vivo; conditions: 3H-JNJ-38877605 100 mg/kg, at about Cmax (1-4 h)
[7] = pharmacokinetics in humans, phase I study; format: in vivo, human; conditions: patients
Method in brief: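 Patients received oral test compound once daily in 21-day cycles: 60 mg starting dose, with 10-40 mg OD levels added later. Blood was sampled at pre-specified times from cycle 1 day 1. Parent and N-desmethyl metabolite M2 were quantified in plasma. Cmax, tmax, t1/2, AUC and terminal elimination rate were calculated.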

[8] = metabolite formation in human liver 12000 ×g supernatant; format: in vitro ADME; conditions: 5 μM 3H-JNJ-38877605, 120 min
Method in brief: (§1)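 Radiolabelled (3H) test compound was incubated with human liver subcellular fractions (microsomes or 12000 ×g supernatant). Metabolites were identified by LC-MS and quantified only where a reference standard or 3H label existed. Parallel incubations included specific inhibitors, quercetin (aldehyde oxidase/CYP2C8) or 1-aminobenzotriazole (CYP-450). Results were expressed as % inhibition of metabolite formation.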

[9] = metabolite formation in human liver microsomes; format: in vitro ADME; conditions: 5 μM 3H-JNJ-38877605, 120 min
Method in brief: as §1

c-Met Kinase = conditions: read-out: IC50 for c-Met Kinase in vitro; cited from earlier work
[10] = plasma metabolite profiling, rat; format: in vivo; conditions: 3H-JNJ-38877605 2.5 mg/kg, at about Cmax (1-4 h)
[11] = group 2: 50 mg/kg 3/week (150 mg/kg/week)
[12] = group 3: 100 mg/kg 1/week (100 mg/kg/week)
[13] = group 4: 200 mg/kg 1/week (200 mg/kg/week)
[14] = group 5: 100 mg/kg 3/week (300 mg/kg/week)
[15] = group 6: 50 mg/kg 1/day (350 mg/kg/week)

Nn1nnc2ccccc21 [1-aminobenzotriazole]
% inhibition of metabolite formation, M1/M2 [1]: 58% | % inhibition of metabolite formation, M3 [1]: 1% | % inhibition of metabolite formation, M4 [1]: 70% | % inhibition of metabolite formation, UD (sum of all metabolite formation) [1]: 19%

Cn1cc(-c2ccc3nnc(C(F)(F)c4ccc5ncccc5c4)n3n2)cn1 [JNJ-38877605]
selectivity for c-Met kinase relative to the next most potently inhibited kinase (Fms) (Fms): > 833 fold | patients with grade 1 SCr increase ([2]; 40 mg OD): 2/3 | serum creatinine (SCr) increase, CTCAE grade ([2]; 60 mg OD, all 5 subjects, asymptomatic): Grade 1 | time to SCr increase after start of treatment ([2]; 60 mg OD, in 4 patients): 2 to 3 days | glomerular filtration rate by Cr51 measurement ([2]; 1 patient, 40 mg cohort, cycle 1 day 21 (98 pre-treatment)): 45 ml/min/1.73m^2 | decrease of glomerular filtration rate by Cr51 measurement ([2]; 1 patient, 40 mg cohort, pre-treatment to cycle 1 day 21): > 50% | renal toxicity ([2]; 10 and 20 mg OD): no indication of renal toxicity | concentration in plasma [3]: 111 ngeq/ml | Dilatation, collecting ducts with amorphous material, animals graded minimal [4, 11]: 3 | Dilatation, collecting ducts with amorphous material, animals graded moderate [4, 11]: 0 | Dilatation, collecting ducts with amorphous material, animals graded slight [4, 11]: 0 | Kidney weights, fold change vs control [4, 11]: ×0.93 fold | Basophilia, corticotubular with basement membrane thickening, incidence [4, 11]: 2 | Dilatation, collecting ducts with amorphous material, incidence [4, 11]: 3 | Dilation, corticotubular, extending towards cortex, incidence [4, 11]: 0 | Fibrosis, cortical, incidence [4, 11]: 0 | Hypertrophy, corticotubular; with spicules and multinucleated cells, incidence [4, 11]: 1 | Dilatation, collecting ducts with amorphous material, animals graded minimal [4, 12]: 1 | Dilatation, collecting ducts with amorphous material, animals graded moderate [4, 12]: 0 | Dilatation, collecting ducts with amorphous material, animals graded slight [4, 12]: 3 | Basophilia, corticotubular with basement membrane thickening, incidence [4, 12]: 2 | Dilatation, collecting ducts with amorphous material, incidence [4, 12]: 4 | Dilation, corticotubular, extending towards cortex, incidence [4, 12]: 0 | Fibrosis, cortical, incidence [4, 12]: 0 | Hypertrophy, corticotubular; with spicules and multinucleated cells, incidence [4, 12]: 3 | Dilatation, collecting ducts with amorphous material, animals graded minimal [4, 13]: 0 | Dilatation, collecting ducts with amorphous material, animals graded moderate [4, 13]: 1 | Dilatation, collecting ducts with amorphous material, animals graded slight [4, 13]: 3 | Dilation, corticotubular, extending towards cortex, animals graded minimal [4, 13]: 2 | Dilation, corticotubular, extending towards cortex, animals graded slight [4, 13]: 1 | Fibrosis, cortical, animals graded minimal [4, 13]: 0 | Fibrosis, cortical, animals graded slight [4, 13]: 1 | Kidney weights, fold change vs control [4, 13]: ×1.20 fold | Basophilia, corticotubular with basement membrane thickening, incidence [4, 13]: 4 | Dilatation, collecting ducts with amorphous material, incidence [4, 13]: 4 | Dilation, corticotubular, extending towards cortex, incidence [4, 13]: 3 | Fibrosis, cortical, incidence [4, 13]: 1 | Hypertrophy, corticotubular; with spicules and multinucleated cells, incidence [4, 13]: 4 | Dilatation, collecting ducts with amorphous material, animals graded minimal [4, 14]: 1 | Dilatation, collecting ducts with amorphous material, animals graded moderate [4, 14]: 1 | Dilatation, collecting ducts with amorphous material, animals graded slight [4, 14]: 2 | Dilation, corticotubular, extending towards cortex, animals graded minimal [4, 14]: 2 | Dilation, corticotubular, extending towards cortex, animals graded slight [4, 14]: 1 | Fibrosis, cortical, animals graded minimal [4, 14]: 2 | Fibrosis, cortical, animals graded slight [4, 14]: 0 | Kidney weights, fold change vs control [4, 14]: ×1.13 fold | Basophilia, corticotubular with basement membrane thickening, incidence [4, 14]: 3 | Dilatation, collecting ducts with amorphous material, incidence [4, 14]: 4 | Dilation, corticotubular, extending towards cortex, incidence [4, 14]: 3 | Fibrosis, cortical, incidence [4, 14]: 2 | Hypertrophy, corticotubular; with spicules and multinucleated cells, incidence [4, 14]: 4 | Dilatation, collecting ducts with amorphous material, animals graded minimal [4, 15]: 0 | Dilatation, collecting ducts with amorphous material, animals graded moderate [4, 15]: 2 | Dilatation, collecting ducts with amorphous material, animals graded slight [4, 15]: 2 | Dilation, corticotubular, extending towards cortex, animals graded minimal [4, 15]: 2 | Dilation, corticotubular, extending towards cortex, animals graded slight [4, 15]: 1 | Fibrosis, cortical, animals graded minimal [4, 15]: 1 | Fibrosis, cortical, animals graded slight [4, 15]: 1 | Basophilia, corticotubular with basement membrane thickening, incidence [4, 15]: 4 | Dilatation, collecting ducts with amorphous material, incidence [4, 15]: 4 | Dilation, corticotubular, extending towards cortex, incidence [4, 15]: 3 | Fibrosis, cortical, incidence [4, 15]: 2 | Hypertrophy, corticotubular; with spicules and multinucleated cells, incidence [4, 15]: 4 | concentration in plasma [5]: 575 ngeq/ml | concentration in plasma [6]: 22836 ngeq/ml | accumulation after 21 days ([7]; oral OD): virtually no accumulation | plasma half-life ([7]; oral): short | time of Cmax after ingestion ([7]; oral): 1.5 to 4 h | formation of metabolites after incubation of JNJ-38877605 [8]: 26.0 | formation of metabolites after incubation of JNJ-38877605 [9]: 12.8 | IC50 (c-Met Kinase): 4.7 nM | concentration in plasma [10]: 1466 ngeq/ml

FC(F)(c1ccc2ncccc2c1)c1nnc2ccc(-c3cn[nH]c3)nn12 [M2]
concentration in plasma [3]: 3 ngeq/ml | concentration in plasma [5]: 31 ngeq/ml | concentration in plasma [6]: 6388 ngeq/ml | concentration in plasma [10]: 136 ngeq/ml

O=c1c(O)c(-c2ccc(O)c(O)c2)oc2cc(O)cc(O)c12 [Quercetin]
% inhibition of metabolite formation, M1/M2 [1]: 75% | % inhibition of metabolite formation, M3 [1]: 94% | % inhibition of metabolite formation, M4 [1]: 73% | % inhibition of metabolite formation, UD (sum of all metabolite formation) [1]: 112%

From publication PMC4433755 (Clinical cancer research : an official journal of the …, 2015)
